Measurements: ChEMBL document CHEMBL1133753, “6-N-Acyltriciribine analogues: structure-activity relationship between acyl carbon chain length and activity against HIV-1” (J Med Chem, 2000)

Assays:
[1] = Antiviral activity against HSV-1 was determined using BSC-1 cells by an enzyme-linked immunosorbent assay (ELISA); format: functional, cell-based; settings: Cercopithecidae
HFF [2] = assay: Antiviral activity against HCMV was determined by plaque reduction assay using HFF cells; format: functional, cell-based; settings: Homo sapiens
HFF [3] = assay: Visual cytotoxicity was scored on uninfected HFF cells; format: functional, cell-based; settings: Homo sapiens
CEM-SS [4] = assay: Visual cytotoxicity was scored on CEM-SS cells; format: functional, cell-based; settings: Homo sapiens
[5] = (§1) Cytotoxicity measured as Inhibition of KB cell growth was assessed.; format: cell-based; settings: Homo sapiens
Outline: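 KB cells plated at 5000/well and incubated overnight at 37 °C. Compound added in triplicate at eight concentrations, then 48 h at 37 °C in CO₂ (two population doublings). Cells fixed with 95% ethanol, stained with 0.1% crystal violet, dye eluted with acidified ethanol and read at 570 nm. IC50 taken from linear regression of % inhibition vs log concentration.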

[6] = as §1; format: functional, cell-based; settings: Homo sapiens
CEM-SS [7] = assay: Intracellular phosphorylation (100 uM) in uninfected CEM-SS cells was studied after 24 hrs of Incubation.; format: functional, cell-based; settings: Homo sapiens
Outline: (§2)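 Uninfected cells grown in suspension with compound at the stated extracellular concentration for 5 or 24 h. Cells pelleted and washed in cold Puck's saline with glucose. Nucleotides extracted with 0.6 N TCA on ice, neutralized with freon/0.5 M triethylamine, then separated by reverse-phase C18 HPLC (formic acid pH 2.5 to 50% methanol gradient), UV 254/290 nm; peaks identified by electrospray MS in a separate run. TCN-P quantified against standards and converted to μM using 1.9 pL/cell.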

CEM-SS [8] = assay: Intracellular phosphorylation (10 uM) in uninfected CEM-SS cells was studied; format: functional, cell-based; settings: Homo sapiens; outline: as §2
[9] = Antiviral activity was evaluated by RT (reverse transcriptase) activity in cells acutely infected with HIV-1
CEM-SS [10] = assay: Intracellular phosphorylation (10 uM) in uninfected CEM-SS cells was studied after 24 hrs of Incubation.; format: functional, cell-based; settings: Homo sapiens; outline: as §2
Homo sapiens = species on record: Homo sapiens; assay: Intracellular phosphorylation (100 uM) in uninfected AA2 cells was studied, after 5 hrs of Incubation.; format: functional, cell-based; outline: as §2
CEM-SS [11] = assay: Intracellular phosphorylation (100 uM) studied, after 5 hrs of Incubation.; format: functional, cell-based; settings: Homo sapiens; outline: as §2

Row | IC50 [1] [µM] | IC50 [9] [µM] | SMILES | IC50 (HFF [2]) [µM] | IC50 (HFF [3]) [µM] | IC50 (CEM-SS [4]) [µM] | IC50 [5] [µM] | IC50 [6] [µM] | Concentration (CEM-SS [7]) [µM] | Concentration (CEM-SS [8]) [µM] | Concentration (CEM-SS [10]) [µM] | Concentration (Homo sapiens) [µM] | Concentration (CEM-SS [11]) [µM]
1 | > 100 |  | CCC(=O)NC1=NN(C)c2ncnc3c2c1cn3C1O[C@H](CO)[C@@H](O)[C@H]1O (some centres undefined) | 40 | 100 | > 100 | > 100 |  |  |  |  |  | 
2 | > 100 |  | CCCCC(=O)NC1=NN(C)c2ncnc3c2c1cn3C1O[C@H](CO)[C@@H](O)[C@H]1O (some centres undefined) | 0.45 | > 100 | 32 |  | 30 | 710 |  |  |  | 
3 | > 100 |  | CCCCCCCCC(=O)NC1=NN(C)c2ncnc3c2c1cn3C1O[C@H](CO)[C@@H](O)[C@H]1O (some centres undefined) | 12 | 21 | 32 |  | 65 |  | 243 |  |  | 
4 | > 100 |  | CC(=O)NC1=NN(C)c2ncnc3c2c1cn3C1O[C@H](CO)[C@@H](O)[C@H]1O (some centres undefined) | > 100 | > 100 | > 100 |  | > 100 |  |  |  |  | 
5 | > 100 |  | CCCCCCCCCC(=O)NC1=NN(C)c2ncnc3c2c1cn3C1O[C@H](CO)[C@@H](O)[C@H]1O (some centres undefined) | 12 | 21 | 32 |  | 40 |  |  |  |  | 
6 | > 100 |  | CC(C)C(=O)NC1=NN(C)c2ncnc3c2c1cn3C1O[C@H](CO)[C@@H](O)[C@H]1O (some centres undefined) | > 100 | > 100 | > 100 |  | > 100 |  |  |  |  | 
7 | > 100 |  | CCCC(=O)NC1=NN(C)c2ncnc3c2c1cn3C1O[C@H](CO)[C@@H](O)[C@H]1O (some centres undefined) | 10 | 100 | > 100 |  | 100 |  |  |  |  | 
8 | > 100 |  | CN1N=C(NC(=O)C(C)(C)C)c2cn(C3O[C@H](CO)[C@@H](O)[C@H]3O)c3ncnc1c23 (some centres undefined) | > 100 | > 100 | > 100 |  | > 100 |  |  |  |  | 
9 | 20 | 0.04 | CN1N=C(N)c2cn([C@@H]3O[C@H](COP(=O)(O)O)[C@@H](O)[C@H]3O)c3ncnc1c23 [TRICIRIBINE PHOSPHATE] |  |  | > 1 |  | 10 |  |  |  |  | 
10 | > 100 |  | CCCCCCCC(=O)NC1=NN(C)c2ncnc3c2c1cn3C1O[C@H](CO)[C@@H](O)[C@H]1O (some centres undefined) | 12 | 21 | 32 |  | 40 |  |  |  |  | 
11 | > 100 |  | CCCCCC(=O)NC1=NN(C)c2ncnc3c2c1cn3C1O[C@H](CO)[C@@H](O)[C@H]1O (some centres undefined) | 8.8 | 100 | 45 |  | 40 |  |  |  |  | 
12 | > 100 |  | CCCCCCC(=O)NC1=NN(C)c2ncnc3c2c1cn3C1O[C@H](CO)[C@@H](O)[C@H]1O (some centres undefined) | 11 | 32 | 32 |  | 30 |  |  | 225 | 48 | 850
13 | > 100 |  | CN1N=C(NC(=O)c2ccccc2)c2cn(C3O[C@H](CO)[C@@H](O)[C@H]3O)c3ncnc1c23 (some centres undefined) | > 100 | > 100 | > 100 |  | > 100 |  |  |  |  | 
14 | 45 |  | CCCCCCCCCCCC(=O)NC1=NN(C)c2ncnc3c2c1cn3C1O[C@H](CO)[C@@H](O)[C@H]1O (some centres undefined) | 12 | 21 | 32 |  | 75 |  |  |  |  | 
